Bioassay records from PubChem BioAssay.
The entries come from a sample that favours hits as a whole.
HUVEC inhibit – human endothelial cell proliferation inhibition; HUVEC proliferation, CellTiter-Glo luminescence, 72 h; active compounds read low; viability, % at 10 µM (by protocol); hit rate 1.1% among 86,000; AID 648;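 active means viability at or below 30%; inactive means viability above 30%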;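 further: 100% = median luminescence of DMSO-only cell control wells on each plate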
Lung fibro prol – blocks proliferation of human lung fibroblasts; LL 47 human lung fibroblast viability, ATP luminescence; active compounds read low; viability, % at 10 µM; hit rate 1.1% among 85,000; AID 719;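 active means viability at or below 50% in the single dose screen; inactive means viability above 50%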;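 further: compound exposure lasted 72 h before the ATP readout; 100% = median luminescence of untreated cell-only wells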
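Benchmarks: Cell-only wells, no compound | Test system: LL 47 human lung fibroblasts, passage 12 or lower | Input: 1,150 cells/well | Measured by: CellTiter-Glo luminescence measuring cellular ATP | Medium: IMEM, 15% FBS supplement | Schedule: Overnight attachment after seeding, then 72 h compound exposure at 37 °C | Doses: Compound addition at 0.1% DMSO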
H69AR inhibit – blocks growth of human H69AR lung tumor cells; H69AR lung tumor viability, ATP luminescence, 72 h; active compounds read low; viability, % at 10 µM; hit rate 6% among 85,000; AID 598;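 active means viability at or below 40%; inactive means viability above 40%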;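 further: multidrug resistant small cell line overexpressing MRP-1 efflux transporter; 100% = mean luminescence of untreated control wells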
bCat KO growth – beta-catenin-lacking colon tumor cell growth suppression; AID 818; viability, % at 10 µM; HCT116 beta-catenin knockout viability, CellTiter-Glo, 60 h; active compounds read low; hit rate 1.5% among 140,000;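 active means viability at or under a set limit, the compound median less 4 SD, cut at about 6% in these data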;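 further: 0% = Hyamine 1622 control at 20 µM and 100% = untreated cell control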
PTEN del growth – PTEN-deleted cell growth suppression. HCT116 PTEN-null viability, CellTiter-Glo, 60 h; active compounds read low. viability, % at 10 µM. hit rate 1.2% among 140,000;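 active means viability at or below a set limit, 4 SD under the median of all tested compounds, cut at about 3.7% in these data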;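 further: PTEN knockout HCT116 line with beta catenin targeted HCT116 as companion control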
Active calls of the source: *; . = no result given.

SMILES	HUVEC inhibit	Lung fibro prol	H69AR inhibit	bCat KO growth	PTEN del growth
Cc1cc(NC(=O)CCNS(=O)(=O)c2cc(Br)cnc2N)ccc1Br	48	91	31*	71	71
COCC(C)NC(=O)NC1(C(F)(F)F)Oc2ccc(Cl)cc2O1 (stereo not drawn)	52	65	23*	29	34
CCOC(=O)c1c(C(=O)OCC)c(C)n(CCc2ccc(OC)c(OC)c2)c1C	.	.	.	86	98
CCC1SC(CC)C(=O)N(CC(=O)Nc2ccc3c(c2)OCO3)C1=O (stereo not drawn)	.	.	.	95	93
CCOC(=O)N1CCN(S(=O)(=O)c2ccc(C(=O)Nc3nc4c(s3)CC(C)CC4)cc2)CC1 (stereo not drawn)	17*	7.7*	7.5*	1.5*	1.2*
CCn1c(=NC(=O)CSC(C)=O)sc2cc(F)ccc21	53	97	28*	96	95
CCCc1cc(C(N)=O)c(NC(C)=O)s1	85	99	40*	91	82
COC(=O)c1[nH]c2ccc(C)cc2c1NC(=O)NC1CCCCC1	90	96	49	5.2*	36
CN(C)c1ccc2c(c1)OC(N)=C(C#N)C2c1cccc(F)c1 (stereo not drawn)	31	55	25*	10	9
CCCn1c(=N)n(CCOCCOCCn2c(=N)n(CCC)c3ccccc32)c2ccccc21	95	100	67	.	.
COc1cc(C(=O)Nc2sc3c(c2C#N)CCN(C(C)=O)C3)cc(OC)c1OC	75	95	23*	87	65
c1ccc(-n2nnnc2Oc2cccc3cccnc23)cc1	79	90	36*	49	25
Cc1cc(C(=O)CSc2n[nH]c(N)n2)c(C)n1-c1ccc(F)cc1	94	94	40*	44	60
CCOc1cccc2sc(NC(=O)c3ccc(Br)s3)nc12	86	97	30*	58	59
Cc1cc(NC(=O)c2cccc(S(=O)(=O)N3CCCCCC3)c2)n(-c2ccccn2)n1	88	88	66	72	84
O=C1c2ccccc2C(=O)C1c1ccnc2ccccc12	50	68	41	9	12
COC(=O)/C(=C\Nc1ccc(Cl)cc1Cl)NC(=O)c1ccc(Cl)cc1Cl	27*	89	21*	65	63
CC(C)N1CCc2c(sc(NC(=O)c3ccc(S(=O)(=O)N4CCOCC4)cc3)c2C#N)C1	69	85	98	79	84
O=S(=O)(Nc1ccc2c(c1)OCCO2)c1cccc2cccnc12	98	96	89	70	70
CC1(C)CC(=O)C(N=Nc2cc(Cl)c(Cl)c(Cl)c2)=C(O)C1	.	.	.	97	93
CCn1cc(C(=O)OCC(=O)Nc2ccc(S(=O)(=O)N3CCCC3)cc2)c(=O)c2ccc(C)nc21	91	88	26*	98	101
COc1ccc(N2CCN(C(CNC(=O)OCc3ccccc3)c3ccco3)CC2)cc1 (stereo not drawn)	.	.	.	59	67
COc1ccc(C2C=C(c3ccccc3)Nc3ncnn32)cc1 (stereo not drawn)	105	106	85	82	93
Cc1cccc(CN2C(=O)CCSc3ccc(Cl)cc32)c1	.	.	.	93	84
S=C(c1ccc(-c2ccccc2Cl)o1)N1CCCCC1	.	.	.	98	107
SMILES	HUVEC inhibit	Lung fibro prol	H69AR inhibit	bCat KO growth	PTEN del growth
CCOC(=O)c1c(CSc2nc(C)cc(C)c2C#N)n(C)c2cc(Br)c(OC(C)=O)cc12	.	.	.	30	38
O=C(CSc1ncnc2c1nnn2-c1ccc(F)cc1)NCC1CCCO1 (stereo not drawn)	90	98	49	5.8*	28
Cc1cccc(N2CCN(CC(=O)NCC3CCCCC3)CC2)c1C	102	103	95	80	93
COc1ccccc1N1CCN(CC(=O)c2c(C)[nH]c3cc(C)ccc23)CC1	32	100	37*	55	57
CCn1c(SCC(=O)Nc2nccs2)nnc1-c1cc2cccc(OC)c2o1	109	106	96	94	82
COc1ccc(-c2cc(C(=O)Nc3nc4ccccc4s3)c3ccccc3n2)cc1OC	.	.	.	61	50
Fc1ccc(-n2[nH]nnc2=S)cc1N1CCCC1	105	100	88	115	102
O=C(Nc1cccc(NC(=O)c2ccc(-c3ccc(Br)cc3)o2)c1)c1ccccc1	58	72	55	15	6
CC(C)CC(NC(=O)C(NC(=O)C(Cc1ccc(OCc2ccccc2)cc1)NC(=O)OC(C)(C)C)C(C)C)C(N)=O (stereo not drawn)	.	.	.	5.5*	12
CCN1CC(c2ccccc2)C(c2ccc(Cl)cc2)=N1 (stereo not drawn)	.	.	.	72	81
COc1ccc(-c2nc(C#N)c(NCc3ccccc3Cl)o2)cc1	69	74	60	86	74
COC(=O)c1ccc(C(=O)OC)c(NS(C)(=O)=O)c1	100	97	1.4*	100	92
